Test results taken from ChEMBL document CHEMBL1123213, “Neuroleptic activity of chiral trans-hexahydro-gamma-carbolines” (J Med Chem, 1986).

What was measured:
Dopamine receptor [1] = assay: Inhibition of [3H]spiroperidol (0.5 nM) binding to dopamine receptor from rat striatal membrane.
Rattus norvegicus [2] = assay: Compound was tested for the antagonistic activity against amphetamine-induced stereotypy in rats; (5 mg/kg administered ip 5 hr after the test compound); format: functional
How it was run: (§1)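 Rats housed singly in covered compartments, briefly acclimated, then dosed sc in groups of five at doses spaced 0.5 log unit (1, 3.2, 10, 32 mg/kg). d-Amphetamine sulfate 5 mg/kg ip given 1, 5 and 24 h later. Behaviour scored on a six-point scale 1 h after each challenge. ED50 by linear regression or by inspection; no fiducial limits.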

Rattus norvegicus [3] = assay: Compound was tested for the antagonistic activity against amphetamine-induced stereotypy in rats; (5 mg/kg administered ip 24 hr after the test compound); format: functional; how it was run: as §1
Rattus norvegicus [4] = assay: Antagonistic activity against amphetamine-induced stereotypy in rats; (5 mg/kg administered ip 1 hr after the test compound).; format: functional; how it was run: as §1
Rattus norvegicus [5] = species on record: Rattus norvegicus; assay: Compound was tested for the antagonistic activity against amphetamine-induced stereotypy in rat.; format: functional; how it was run: as §1
Rattus norvegicus [6] = assay: Compound was tested for the antagonistic activity against amphetamine-induced stereotypy in rats; (5 mg/kg administered ip 5 hr after the test compound).; format: functional; how it was run: as §1
Rattus norvegicus [7] = assay: Compound was tested for the antagonistic activity against amphetamine-induced stereotypy in rats; (5 mg/kg administered ip 24 hr after the test compound).; format: functional; how it was run: as §1
Mus musculus [8] = assay: Compound was tested for the anticholinergic activity against tetrabenazine-treated mice; activity expressed as the pupil size at the dose of 1 mg/kg sc; details: route subcutaneous
Mus musculus [9] = assay: Compound was tested for the anticholinergic activity against tetrabenazine-treated mice; activity expressed as the pupil size at the dose of 10 mg/kg sc; format: functional; details: route subcutaneous
How it was run: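 Mice in groups of five dosed sc, then given tetrabenazine 32 mg/kg ip 1 h later. Pupils measured 30 min afterward under a binocular microscope, with reticle readings converted to mm. Reported as mean ± SD pupil size. Vehicle-pretreated tetrabenazine groups served as controls.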

Dopamine receptor [10] = assay: Compound was tested for inhibition of [3H]spiroperidol (0.5 nM) binding to dopamine receptor from rat striatal membrane; Insoluble
Mus musculus [11] = assay: Compound was tested for the anticholinergic activity against tetrabenazine-treated mice; activity expressed as the pupil size at the dose of 100 mg/kg sc; format: functional; details: route subcutaneous
How it was run: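 Groups of five mice dosed sc with test compound, then 1 h later tetrabenazine 32 mg/kg ip. After 30 min, pupil size measured with a binocular microscope; reticle readings converted to mm. Reported as mean ± SD pupil size (mm). Vehicle-pretreated tetrabenazine control groups of five run alongside.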

Mus musculus [12] = assay: Compound was tested for the anticholinergic activity against tetrabenazine-treated mice; activity expressed as the pupil size at the dose of 32 mg/kg sc; format: functional; details: route subcutaneous
Rattus norvegicus [13] = assay: Compound was tested for the antagonistic activity against amphetamine-induced stereotypy in rats; (5 mg/kg administered ip 5 after the test compound).; format: functional; how it was run: as §1
[14] = Rattus norvegicus, ip, 5 h, read-out: ED50
[15] = Rattus norvegicus, ip, 24 h, read-out: ED50
[16] = Rattus norvegicus, ip, 1 h, read-out: ED50

Row | SMILES | IC50 (Dopamine receptor [1]) | ED50 (Rattus norvegicus [4]; [16]) | ED50 (Rattus norvegicus [6]) | ED50 (Rattus norvegicus [7]) | other results
1 | O[C@H](CCCN1CC[C@H]2[C@H](C1)c1cc(F)ccc1N2c1ccc(F)cc1)c1ccc(F)cc1 (stereo in doubt; 2a) | 25 nM |  |  |  | ED50 (Rattus norvegicus [2]): 0.05 mg/kg; ED50 (Rattus norvegicus [3]): 0.02 mg/kg; ED50 (Rattus norvegicus [4]): 0.21 mg/kg
2 | Fc1ccc(N2c3ccc(F)cc3[C@H]3CNCC[C@@H]32)cc1 | 6.7 nM | 0.36 mg/kg |  |  | ED50 (Rattus norvegicus [2]; [14]): 0.45 mg/kg; ED50 (Rattus norvegicus [3]; [15]): > 10 mg/kg
3 | Fc1ccc(-n2c3c(c4cc(F)ccc42)CNCC3)cc1 | 350 nM | > 10 mg/kg |  |  | 
4 | Cl.O=C(NCCCCCCN1CCC2C(C1)c1cc(F)ccc1N2c1ccc(F)cc1)c1ccccc1 (configuration not stated) | 13 nM |  |  |  | ED50 (Rattus norvegicus [5]): 0.1 mg/kg
5 | CN1CCc2c(c3cc(F)ccc3n2-c2ccc(F)cc2)C1.Cl |  |  |  |  | ED50 (Rattus norvegicus [5]): > 1 mg/kg
6 | Cl.O=C1CNC(=O)N1CCCCCN1CC[C@@H]2c3cc(F)ccc3N(c3ccc(F)cc3)[C@H]2C1 | 6 nM | 0.04 mg/kg | 0.02 mg/kg | 0.05 mg/kg | 
7 | OC1(c2ccc(Cl)c(C(F)(F)F)c2)CCN(CCCC(c2ccc(F)cc2)c2ccc(F)cc2)CC1 [PENFLURIDOL] | 62 nM | ~32 mg/kg |  |  | ED50 (Rattus norvegicus [2]; [14]): 2.4 mg/kg; ED50 (Rattus norvegicus [3]; [15]): 3.9 mg/kg
8 | O[C@H](CCCN1CC[C@H]2[C@H](C1)c1cc(F)ccc1N2c1ccc(F)cc1)c1ccc(F)cc1 (stereo in doubt; 2b) | 350 nM |  |  |  | ED50 (Rattus norvegicus [2]): 5.7 mg/kg; ED50 (Rattus norvegicus [3]): >10 mg/kg; ED50 (Rattus norvegicus [4]): >10 mg/kg
9 | CN1[C@@H]2CC[C@H]1C[C@@H](OC(=O)C(CO)c1ccccc1)C2.O=S(=O)(O)O (some centres not stated) [ATROPINE SULFATE] |  |  |  |  | Pupil size (Mus musculus [8]): 1.98 mm
10 | Cl.O=C(CCCN1CCC(N(c2ccc(F)cc2)c2ccc(F)cc2)CC1)c1ccc(F)cc1 | 68 nM | > 32 mg/kg |  | > 32 mg/kg | 
11 | O[C@H](CCCN1CC[C@@H]2[C@@H](C1)c1cc(F)ccc1N2c1ccc(F)cc1)c1ccc(F)cc1 (stereo in doubt; 2c) | 22 nM |  |  |  | ED50 (Rattus norvegicus [2]): 0.02 mg/kg; ED50 (Rattus norvegicus [3]): 0.02 mg/kg; ED50 (Rattus norvegicus [4]): 0.05 mg/kg
12 | CNCCCN1c2ccccc2CCc2ccccc21.Cl [DESIPRAMINE HYDROCHLORIDE] |  |  |  |  | Pupil size (Mus musculus [9]): 0.66 mm
13 | OC(CCN1CC[C@H]2[C@H](C1)c1cc(F)ccc1N2c1ccc(F)cc1)(c1ccccc1)c1ccccc1 | 220 nM | > 10 mg/kg | > 10 mg/kg |  | 
14 | I.O=C(CCCN1CC[C@H]2[C@H](C1)c1cc(F)ccc1N2c1ccc(F)cc1)N(c1ccccc1)C1CCCCC1 |  | > 32 mg/kg | 1 mg/kg | < 32 mg/kg | IC50 (Dopamine receptor [10]): Insoluble
15 | CC(=O)NCCCCN1CCC2C(C1)c1cc(F)ccc1N2c1ccc(F)cc1.Cl (configuration not stated) | 13 nM |  |  |  | ED50 (Rattus norvegicus [5]): 0.006 mg/kg
16 | Cl.O=C(O)CCCN1CCc2c(c3cc(F)ccc3n2-c2ccc(F)cc2)C1 | > 320 nM |  |  |  | 
17 | Cl.O=C1CNC(=O)N1CCCCCCN1CCC2c3cc(F)ccc3N(c3ccc(F)cc3)C2C1 (configuration not stated) | 9.4 nM | 0.18 mg/kg | 0.033 mg/kg | > 0.32 mg/kg | 
18 | O=C1CNC(=O)N1CCN1CCC2c3cc(F)ccc3N(c3ccc(F)cc3)C2C1 (configuration not stated) | 26 nM | 0.57 mg/kg | 0.57 mg/kg | > 32 mg/kg | 
19 | Cl.O=C1CNC(=O)N1CCCCCCN1CC[C@@H]2c3cc(F)ccc3N(c3ccc(F)cc3)[C@H]2C1 | 14 nM | 0.13 mg/kg | 0.02 mg/kg | 0.07 mg/kg | 
20 | Fc1ccc(N2c3ccc(F)cc3[C@@H]3CNCC[C@H]32)cc1 | 3200 nM |  |  |  | 

Row | SMILES | IC50 (Dopamine receptor [1]) | ED50 (Rattus norvegicus [4]; [16]) | ED50 (Rattus norvegicus [6]) | ED50 (Rattus norvegicus [7]) | other results
21 | CN1CCN(C2=Nc3cc(Cl)ccc3Nc3ccccc32)CC1 [CLOZAPINE] |  |  |  |  | Pupil size (Mus musculus [11]): 1.13 mm
22 | O=C1CNC(=O)N1CCCN1CCC2c3cc(F)ccc3N(c3ccc(F)cc3)C2C1 (configuration not stated) | 14 nM | 0.11 mg/kg | 0.05 mg/kg | > 0.32 mg/kg | 
23 | Cl.O=C(O)CCCN1CCC2C(C1)c1cc(F)ccc1N2c1ccc(F)cc1 (configuration not stated) | 140 nM |  |  |  | ED50 (Rattus norvegicus [5]): 0.36 mg/kg
24 | Cl.O=C1CNC(=O)N1CCCCCCN1CCc2c(n(-c3ccc(F)cc3)c3ccc(F)cc23)C1 | 5.8 nM | 1 mg/kg | 0.75 mg/kg | > 10 mg/kg | 
25 | CC(=O)NCCCCN1CCc2c(c3cc(F)ccc3n2-c2ccc(F)cc2)C1.Cl | 54 nM |  |  |  | ED50 (Rattus norvegicus [5]): > 3.2 mg/kg
26 | CN1CCC2C(C1)c1cc(F)ccc1N2c1ccc(F)cc1.Cl (configuration not stated) | 7.5 nM |  |  |  | ED50 (Rattus norvegicus [5]): 0.3 mg/kg
27 | Cl.Fc1ccc(N(c2ccc(F)cc2)C2CCNCC2)cc1 | > 1000 nM |  |  |  | 
28 | Cl.O=C(NCCCCCCN1CCc2c(c3cc(F)ccc3n2-c2ccc(F)cc2)C1)c1ccccc1 | 8.5 nM |  |  |  | ED50 (Rattus norvegicus [5]): > 10 mg/kg
29 | O=C(CCCN1CCC(O)(c2ccc(Cl)cc2)CC1)c1ccc(F)cc1 [HALOPERIDOL] |  | 0.66 mg/kg |  |  | ED50 (Rattus norvegicus [2]; [14]): 0.75 mg/kg; ED50 (Rattus norvegicus [3]; [15]): > 10 mg/kg
30 | O=C(CCCN1CC[C@H]2[C@H](C1)c1cc(F)ccc1N2c1ccc(F)cc1)NC1CCCCC1 | 12 nM | 0.45 mg/kg | 0.14 mg/kg | 0.57 mg/kg | Pupil size (Mus musculus [12]): 0.23 mm
31 | O=C(NCCN1CC[C@H]2[C@H](C1)c1cc(F)ccc1N2c1ccc(F)cc1)C(CO)c1ccccc1 (some centres not stated) | 35 nM | 2.8 mg/kg | 0.89 mg/kg | 32 mg/kg | Pupil size (Mus musculus [12]): 0.23 mm
32 | Cl.O=C(CCCN1CC[C@H]2[C@H](C1)c1cc(F)ccc1N2c1ccc(F)cc1)Nc1ccccc1 | 19 nM | 0.45 mg/kg |  | 1.8 mg/kg | ED50 (Rattus norvegicus [13]): 0.18 mg/kg; Pupil size (Mus musculus [12]): 0.28 mm
33 | Cl.O=C(Nc1ccccc1)OCCN1CC[C@H]2[C@H](C1)c1cc(F)ccc1N2c1ccc(F)cc1 | 45 nM | 0.57 mg/kg | 0.45 mg/kg | 2.3 mg/kg | 
34 | Cl.OC(CCCN1CCC(N(c2ccc(F)cc2)c2ccc(F)cc2)CC1)c1ccc(F)cc1 (configuration not stated) | 1000 nM |  |  |  | 
35 | Cl.O[C@H](CCCN1CCC2C(C1)c1cc(F)ccc1N2c1ccc(F)cc1)c1ccc(F)cc1 (some centres not stated) | 25 nM | 0.21 mg/kg | 0.05 mg/kg | 0.02 mg/kg | 
36 | Fc1ccc(N2c3ccc(F)cc3[C@H]3CN(CCn4c5ccccc5c5ccccc54)CC[C@@H]32)cc1 |  | > 32 mg/kg | > 32 mg/kg |  | IC50 (Dopamine receptor [10]): Insoluble
37 | O[C@H](CCCN1CC[C@@H]2[C@@H](C1)c1cc(F)ccc1N2c1ccc(F)cc1)c1ccc(F)cc1 (stereo in doubt; 2d) | 1800 nM |  |  |  | ED50 (Rattus norvegicus [2]): 18.1 mg/kg; ED50 (Rattus norvegicus [3]): >10 mg/kg; ED50 (Rattus norvegicus [4]): >10 mg/kg
38 | OC(CCCN1CCc2c(c3cc(F)ccc3n2-c2ccc(F)cc2)C1)c1ccc(F)cc1 (configuration not stated) [FLUTROLINE] | 12 nM | 1 mg/kg |  |  | ED50 (Rattus norvegicus [2]; [14]): 0.15 mg/kg; ED50 (Rattus norvegicus [3]; [15]): 2.2 mg/kg
39 | Cl.O=C1CNC(=O)N1CCCCN1CC[C@@H]2c3cc(F)ccc3N(c3ccc(F)cc3)[C@H]2C1 | 12 nM | 0.057 mg/kg | 0.018 mg/kg | 0.18 mg/kg | 
